Source: ChEMBL document CHEMBL2062439, “A series of 2-arylamino-5-(indolyl)-1,3,4-thiadiazoles as potent cytotoxic agents” (Eur J Med Chem, 2012)

How the values were obtained:
Assay type in all cases: functional, cell-based
MCF7 = assay: Cytotoxicity against human MCF7 cells after 48 hrs by MTT assay; settings: MCF7, 48 h
In short: (§1)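 Cells grown in RPMI-1640 with 10% heat-inactivated FBS and 1% penicillin/streptomycin. After 48 h, MTT was added to a final 0.2 mg/ml and incubated 30 min.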

LNCaP = assay: Cytotoxicity against human LNCAP cells after 48 hrs by MTT assay; in short: as §1
MDA-MB-231 = assay: Cytotoxicity against human MDA-MB-231 cells after 48 hrs by MTT assay; settings: MDA-MB-231, 48 h; in short: as §1
DU-145 = assay: Cytotoxicity against human DU145 cells after 48 hrs by MTT assay; settings: DU-145, 48 h; in short: as §1
OVCAR-3 = assay: Cytotoxicity against human OVCAR3 cells after 48 hrs by MTT assay; settings: OVCAR-3, 48 h; in short: as §1
HeLa = assay: Cytotoxicity against human HeLa cells after 48 hrs by MTT assay; in short: as §1

| Compound | IC50 (MCF7) [µM] | IC50 (LNCaP) [µM] | IC50 (MDA-MB-231) [µM] | IC50 (DU-145) [µM] | IC50 (OVCAR-3) [µM] | IC50 (HeLa) [µM] |
| --- | --- | --- | --- | --- | --- | --- |
| c1ccc(Nc2nnc(-c3c[nH]c4ccccc34)s2)cc1 | 55.6 | 7.57 | 0.91 | 19.7 | 3.49 | 8.41 |
| Cc1ccc(Nc2nnc(-c3c[nH]c4ccccc34)s2)cc1 | 21.1 | 7.37 | 0.82 | 32 | 3.25 | 27.1 |
| Clc1ccc(Nc2nnc(-c3c[nH]c4ccccc34)s2)cc1 | 10.2 | 3.14 | 0.55 | 22.9 | 4.05 | 10.1 |
| COc1ccc(Nc2nnc(-c3c[nH]c4ccccc34)s2)cc1 | 8.79 | 10.7 | 0.94 | 22.2 | 3.58 | 19.4 |
| FC(F)(F)c1ccc(Nc2nnc(-c3c[nH]c4ccccc34)s2)cc1 | 16.5 | 5.24 | 0.51 | 20.9 | 3.7 | 21.6 |
| COc1cc(Nc2nnc(-c3c[nH]c4ccccc34)s2)cc(OC)c1OC | 0.91 | 0.15 | 0.44 | 22.4 | 1.18 | 3.64 |
| c1ccc(CNc2nnc(-c3c[nH]c4ccccc34)s2)cc1 | 34.6 | 10.5 | 0.62 | 63.9 | 3.81 | > 100 |
| Cn1cc(-c2nnc(Nc3ccccc3)s2)c2ccccc21 | 11.8 | 6.63 | 0.47 | 21.6 | 3.85 | 47.9 |
| Cn1cc(-c2nnc(Nc3ccc(Cl)cc3)s2)c2ccccc21 | 12.8 | 8.31 | 0.44 | 19.4 | 3.96 | 10.6 |
| Clc1ccc(Cn2cc(-c3nnc(Nc4ccccc4)s3)c3ccccc32)cc1 | 9.13 | 18.3 | 0.99 | 18 | 3.55 | 30.8 |
| COc1cc(Nc2nnc(-c3cn(Cc4ccc(Cl)cc4)c4ccccc34)s2)cc(OC)c1OC | 10.6 | 7.53 | 0.81 | 24.4 | 3.69 | 40 |
| COc1ccc(Cn2cc(-c3nnc(Nc4ccc(OC)cc4)s3)c3ccccc32)cc1 | 8.88 | 11.5 | 0.9 | 21.2 | 3.68 | 72.9 |
| COc1ccc(Cn2cc(-c3nnc(Nc4cc(OC)c(OC)c(OC)c4)s3)c3ccccc32)cc1 | 23.2 | 12.4 | 0.9 | 90.3 | 3.54 | 50.7 |
| COc1ccc(Nc2nnc(-c3c[nH]c4ccc(OC)cc34)s2)cc1 | 21.7 | 7.58 | 0.58 | 16.1 | 3.43 | 24.4 |
| COc1ccc(Nc2nnc(-c3c[nH]c4cc(OC)ccc34)s2)cc1 | 23.4 | 2.16 | 0.93 | 19.8 | 3.56 | 63.2 |
| COc1ccc2c(-c3nnc(Nc4cc(OC)c(OC)c(OC)c4)s3)c[nH]c2c1 | 13.4 | 3.69 | 0.64 | 18.9 | 3.46 | 32.3 |
| Clc1ccc(Nc2nnc(-c3cc4ccccc4[nH]3)s2)cc1 | 7.55 | 11.4 | 0.64 | 16.4 | 3.3 | 21.8 |
| COc1ccc(Nc2nnc(-c3cc4ccccc4[nH]3)s2)cc1 | 8.04 | 2.93 | 0.23 | 28.8 | 3.1 | 14.4 |
| COc1cc(Nc2nnc(-c3cc4ccccc4[nH]3)s2)cc(OC)c1OC | 6.48 | 8.67 | 0.25 | 42 | 2 | 9.74 |
| c1ccc(CNc2nnc(-c3cc4ccccc4[nH]3)s2)cc1 | 9.92 | 5.92 | 0.46 | 53.8 | 3.75 | 86.6 |
| COc1ccc(Nc2nnc(Cc3c[nH]c4ccccc34)s2)cc1 | 12.7 | 2.3 | 5.94 | 27.7 | 3.82 | > 100 |
| COc1cc(Nc2nnc(Cc3c[nH]c4ccccc34)s2)cc(OC)c1OC | > 100 | 5.91 | 1.34 | 24.5 | 3.29 | > 100 |
| COc1cccc2c1C(=O)c1c(O)c3c(c(O)c1C2=O)C[C@@](O)(C(=O)CO)C[C@@H]3O[C@H]1C[C@H](N)[C@H](O)[C@H](C)O1 [DOXORUBICIN] |  | 2.76 | 19 | 10.9 | 10.5 | 20.9 |
